Screens from PubChem BioAssay.
Sampled rows, rich in hits. Any-hit rate of the full collection: about 3.7%.
OX1R antag-1: human HCRTR1 antagonism; O43613; CHO/OX1R cells, Fluo-8 calcium fluorescence, orexin A; inhibition, % at 5 µM; 330,000 compounds, 0.43% hits;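 active = inhibition above its plate's threshold, mean inhibition of all tested compounds on the plate plus 3 SD, cut at about 37% in these data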
Target sequence (O43613 whole entry, looked up): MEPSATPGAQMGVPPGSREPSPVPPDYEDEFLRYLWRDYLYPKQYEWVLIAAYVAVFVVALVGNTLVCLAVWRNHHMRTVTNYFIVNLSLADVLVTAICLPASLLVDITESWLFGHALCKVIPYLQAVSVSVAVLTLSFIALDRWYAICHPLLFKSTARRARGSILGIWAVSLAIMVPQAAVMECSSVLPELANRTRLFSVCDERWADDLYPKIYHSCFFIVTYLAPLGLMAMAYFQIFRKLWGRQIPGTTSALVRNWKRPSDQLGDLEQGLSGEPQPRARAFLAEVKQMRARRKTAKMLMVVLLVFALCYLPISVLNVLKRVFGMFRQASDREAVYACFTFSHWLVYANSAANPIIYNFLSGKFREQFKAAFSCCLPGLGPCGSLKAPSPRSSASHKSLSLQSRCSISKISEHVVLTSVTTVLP
EP2 mod: modulators of human EP2 prostaglandin E2 receptor. P43116. EP2-expressing cells, cAMP HTRF FRET, PGE2 co-stimulation. 260,000 compounds, 0.83% hits. induction, % at 25 µM. AID 940;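 active = compounds whose cAMP rise, as percent of the full-agonist control response, exceeds 60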;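 note: rat C6 glioma line stably carrying human EP2 under a CMV promoter; the protocol text gives 20 µM as final concentration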
EP2 antag: blocks the human prostaglandin E2 receptor EP2. C6 glioma cells expressing human EP2, cAMP TR-FRET; cells stimulated with saturating PGE2. inhibition, % at 25 µM. 260,000 compounds, 0.52% hits;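 active = percent inhibition above 40 after rounding to a whole number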;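 note: rat C6 glioma host cells with rolipram phosphodiesterase inhibitor present; the protocol text gives 20 µM as final concentration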
GPR7 antagonist: antagonists of human GPR7 (neuropeptides B/W receptor 1). 290,000 compounds, 1.1% hits. AID 1861. GPR7-expressing cells, fluorescence antagonist assay. inhibition, % at 4.4 µM; in the data active = inhibition above about 16%, passing the limit was not always enough;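 note: cells stimulated with the agonist NPW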
Target sequence (P48145 whole entry, looked up): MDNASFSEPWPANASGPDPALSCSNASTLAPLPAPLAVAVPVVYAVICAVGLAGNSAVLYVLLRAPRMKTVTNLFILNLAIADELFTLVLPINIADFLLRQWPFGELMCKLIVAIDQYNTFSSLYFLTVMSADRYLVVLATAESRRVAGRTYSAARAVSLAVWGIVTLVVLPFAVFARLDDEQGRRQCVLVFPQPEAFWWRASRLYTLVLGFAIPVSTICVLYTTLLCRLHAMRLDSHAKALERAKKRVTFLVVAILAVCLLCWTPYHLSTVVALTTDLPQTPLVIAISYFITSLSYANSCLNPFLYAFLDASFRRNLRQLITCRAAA
OX1R antag-2: antagonists of human orexin 1 receptor (OX1R) | O43613 | OX1R-expressing cells, FRET antagonist read-out | inhibition, % at 6.6 µM | 330,000 compounds, 1.8% hits | AID 485270; in the data active = inhibition mostly above about 38%, no sharp cut-off; inactive = mostly below about 40%
CHO parental Ca: signal in parental CHO cells, OX1R antagonist counter-screen. inhibition, % at 5.6 µM. AID 463079. parental CHO-K1, ATP-induced calcium, Fluo-8 fluorescence. 330,000 compounds, 0.63% hits;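 active = inhibition above that plate's mean sample inhibition plus 3 SD, cut at about 26% in these data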
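Assay system: parental CHO cells; Read-out basis: percent inhibition of ATP-evoked calcium rise, normalized to controls; Benchmarks: ATP and no-ATP DMSO wells; Compound dosing: single nominal dose of 5.6 µM per compound; Signal: Fluo-8 calcium dye fluorescence; Also added: ATP as calcium-mobilizing challenge; Repeats: singlicate.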
Large screens that a line does not name were inactive.

c1ccc(-c2cc3nccc(-c4ccccn4)n3n2)cc1	OX1R antag-2 48
CC(C)N1CCN(Cc2cccc3nonc23)CC1CCO (stereo unspecified)	none
COc1cccc(CNC(=O)Cn2ccc3cc(S(=O)(=O)N4CCCC4)ccc32)c1OC	none (no result: EP2 mod, EP2 antag)
O=C(Nc1cccc([N+](=O)[O-])c1)Nc1cccc([N+](=O)[O-])c1	CHO parental Ca 33.8
O=C(NC1CCCCC1)C(c1ccco1)N(Cc1ccc2c(c1)OCO2)C(=O)Cc1cccs1 (stereo unspecified)	EP2 mod 87 (no result: OX1R antag-1, GPR7 antagonist, OX1R antag-2, CHO parental Ca)
CC(C)[C@H](NC(=O)c1ccc(Cl)cc1Cl)C(=O)NNc1cccc(C(=O)O)c1	none (no result: EP2 mod, EP2 antag, GPR7 antagonist)
O=[N+]([O-])c1ccc(S(=O)(=O)NCCN2CCOCC2)cc1	OX1R antag-2 42.6
Fc1ccc(Cn2cccc2C2=NC(c3ccccc3)CO2)cc1 (stereo unspecified)	EP2 mod 61
Cn1nc(-c2ccccc2)c(COC(=O)c2cccc(Cl)c2)c1S(=O)(=O)c1ccccc1	none
N#C/C(=C\c1ccc(F)cc1)c1nc(-c2ccco2)cs1	EP2 mod 61
O=C1COc2ccc(S(=O)(=O)CCC(=O)N3CCN(c4cccc(C(F)(F)F)c4)CC3)cc2N1	CHO parental Ca 38.1 (no result: EP2 mod, EP2 antag)
CN(C)c1ccc(C(=O)c2ccc(N(C)C)c3ccccc23)cc1	OX1R antag-2 55, CHO parental Ca 70 (no result: EP2 antag)
COc1ccccc1N(CC(=O)NC(C)(C)C)C(=O)CCC(=O)Nc1nccs1	none (no result: EP2 mod, EP2 antag)
CCC(=O)N(Cc1cc2ccccc2[nH]c1=O)c1ccccc1OC	none (no result: EP2 mod, EP2 antag)
Cc1nc(NC(=O)COC(=O)CNC(=O)c2ccco2)c(Cl)cc1Cl	none (no result: EP2 mod, EP2 antag, GPR7 antagonist)
Cc1ccc(NC2=C/C(=N\S(=O)(=O)c3cccs3)c3ccccc3C2=O)c(C)c1	EP2 antag 44.1
COc1ccc(C(=O)CSc2nc3c(C)c(C)ccc3cc2C#N)cc1OC	EP2 antag 50 (no result: OX1R antag-1, GPR7 antagonist, OX1R antag-2, CHO parental Ca)
CN(C)c1ccc(-n2cc3c(=O)n(C)c(=O)n(C)c3c2)cc1	none
O=C(/C=C/c1cccc(Cl)c1)c1nc2ccccc2[nH]1	none
C=CCn1c(SCC(=O)Nc2ccccc2)nc2sc(C)cc2c1=O	none (no result: OX1R antag-1, GPR7 antagonist, OX1R antag-2, CHO parental Ca)
CC(C)c1ccc(O)c(O)c(=O)c1 (tested in a mixture with another compound)	EP2 antag 41 (no result: OX1R antag-1, GPR7 antagonist, OX1R antag-2, CHO parental Ca)
CCc1cc2ccc(C)c(C)c2nc1SCC(=O)NCc1ccc2c(c1)OCO2	none (no result: OX1R antag-1, GPR7 antagonist, OX1R antag-2, CHO parental Ca)
COC(=O)[C@@H]1CC[C@H](C)[C@@H](c2ccc(C)cc2)N1C(=O)c1ccc(/C=N/O[C@@H](C)CN2CCCCc3nc(C)c(C)cc32)cc1	none (no result: EP2 antag)
CN1CCN(CC(=O)N2c3ccccc3Sc3ccccc32)CC1	none (no result: EP2 mod, EP2 antag)
O=C(CSc1nnnn1-c1cccc2c1CCCC2)N1CCCCC1	none
COc1ccc2c(C#CCCO)c(-c3ccc(S(C)(=O)=O)cc3)sc2c1	none (no result: EP2 mod, EP2 antag, GPR7 antagonist)
O=C(NCc1ccccc1)NCc1cccs1	none
COc1ccc(C(=O)Nc2cccc3c2CCCC3)c(OC)c1	OX1R antag-2 57.4 (no result: EP2 mod, EP2 antag, GPR7 antagonist)
CS(=O)(=O)N(CC(O)CON=C1c2ccccc2-c2ccccc21)c1ccc(F)cc1 (stereo unspecified)	none
COc1ccccc1N(CC(O)Cn1nc(C)cc1C)S(=O)(=O)c1ccccc1 (stereo unspecified)	OX1R antag-2 47
Cc1ccc(S(=O)(=O)N2[C@@H](c3ccccc3F)C(C(=O)O)=CC[C@H]2c2ccc(Cl)c(Cl)c2)cc1	OX1R antag-2 66.9 (no result: EP2 mod, EP2 antag, GPR7 antagonist)
Cn1c(=O)c2c(nc(Oc3ccc4c(c3)OCO4)n2Cc2ccc(Br)cc2)n(C)c1=O	EP2 mod 76
C=CCNC(=S)Nc1ccc(Br)cc1F	none
Cc1oc(C(=O)O)cc1COc1ccccc1Cl	none
OC1(c2ccc(F)cc2)CCN(Cc2ccccc2)C1 (stereo unspecified)	EP2 mod 61 (no result: EP2 antag)
O=c1c(-c2nc3ccccc3o2)c2oc3ccccc3n2c2ccccc12	none (no result: OX1R antag-1, OX1R antag-2, CHO parental Ca)
O=C(c1ccccc1)N1CCN(c2ccc(Cl)cc2)CC1	GPR7 antagonist 20
CCn1nnnc1SCC(=O)c1cccc(OC)c1	none
Cc1cccc(NC2=C/C(=N/S(=O)(=O)c3cccs3)c3ccccc3C2=O)c1	none
Cc1ccc(S(=O)(=O)N2CCN(C)CC2)c2nsnc12	OX1R antag-2 50.3 (no result: EP2 mod, EP2 antag)
CSCC[C@H](NC(=O)N1CCn2c1nc1ccccc12)C(=O)N1CCCCC1	none (no result: EP2 mod, EP2 antag)
COc1ccc(C(=O)N2CCN(c3ccc(C)cc3C)CC2)cc1OC	none
CCOC(=O)c1c(-c2ccccc2)csc1NC(=O)CSc1nc(C)cc(C)n1	CHO parental Ca 37
C=CCNC(=O)[C@@H]1C=CCN1S(=O)(=O)c1ccc(Cl)cc1	none (no result: OX1R antag-1, GPR7 antagonist, OX1R antag-2, CHO parental Ca)
CCC1CCCCN1C(=O)CNCC1CCCO1 (stereo unspecified)	none
CCOC(=O)C1=C(C)Nc2ccccc2N=C1N	none
Cc1ccc(O)c(NC(=O)CN(C)S(=O)(=O)c2ccc(Cl)cc2)c1	none
CCOc1cc2[nH]c(=S)n(C(C)C)c(=O)c2cc1OCC	none
CCCCn1c(=O)[nH]c2c(oc3ccccc32)c1=O	none (no result: EP2 mod, EP2 antag)
O=C(CN1C(=O)S/C(=C/c2ccncc2)C1=O)Nc1ccccc1	OX1R antag-2 64 (no result: EP2 mod, EP2 antag)
On1ccccc1=S	OX1R antag-1 36.5, CHO parental Ca 40.5 (no result: EP2 mod, EP2 antag, GPR7 antagonist)
COc1cc(OC)cc(C(=O)N2CCC(C)CC2)c1	none (no result: OX1R antag-1, GPR7 antagonist, OX1R antag-2, CHO parental Ca)
Cc1ccc(NC(=O)CN(C)C(=O)c2ccccc2Sc2ccccc2C#N)cc1	OX1R antag-2 55.0 (no result: EP2 mod, EP2 antag, GPR7 antagonist)
Cc1ccc(Oc2ccc(Oc3ccc(C)cc3)nn2)cc1	CHO parental Ca 27.2
O=C(c1ccc2snnc2c1)N1CCCC1	none
CCn1c(SCC(=O)Nc2sc(C)c(C)c2C#N)nc2sc3c(c2c1=O)CCC3	EP2 mod 69.3 (no result: OX1R antag-1, GPR7 antagonist, OX1R antag-2, CHO parental Ca)
O=C1[C@H]2[C@@H]3c4ccccc4[C@H]([C@H]2C(=O)N1c1ccc(OCc2ccccc2)cc1)[n+]1ccccc13	EP2 antag 42 (no result: OX1R antag-1, GPR7 antagonist, OX1R antag-2, CHO parental Ca)
COc1cccc(-c2nn3c(-c4cccc(C)c4)nnc3s2)c1	OX1R antag-2 57
Cc1sc(NC(=O)C(C)(C)C)nc1-c1ccccc1	none (no result: OX1R antag-1, GPR7 antagonist, OX1R antag-2, CHO parental Ca)
COc1ccc(OC)c(C(c2nnnn2C2CCCC2)N2CCN(c3ccc(F)cc3)CC2)c1 (stereo unspecified)	GPR7 antagonist 18
CC(C)(C)C(=O)[C@H]([C@@H](c1ccccc1)N1CCOCC1)N1CCOCC1	EP2 antag 49 (no result: OX1R antag-1, GPR7 antagonist, OX1R antag-2, CHO parental Ca)
COc1ccc(Cl)cc1NC(=O)c1cc(-c2ccc(C)cc2O)n[nH]1	none
COc1ccccc1C(CNC(=O)CN(C)S(=O)(=O)c1ccc(C)cc1)N1CCCC1 (stereo unspecified)	none (no result: EP2 mod, EP2 antag, GPR7 antagonist)
Cc1ccc(-c2nc3cccnc3s2)cc1NS(=O)(=O)c1cccs1	OX1R antag-2 41
COc1ccccc1NC(=O)CSc1nc2ncccc2[nH]1	none
CC(C)CC(NC(=O)c1ccco1)c1nc2cccnc2n1C (stereo unspecified)	none (no result: OX1R antag-1, EP2 antag, GPR7 antagonist, OX1R antag-2, CHO parental Ca)
COc1cc(C(=O)ON=C2C=C(C)C(=O)C(C)=C2)cc(OC)c1OC	OX1R antag-2 75
C[C@@H]1NC(=O)c2cc([N+](=O)[O-])cc(I)c2OCC[C@@H](C(=O)NC(CC(=O)O)C(N)=O)NC(=O)[C@H](CCC(=O)O)NC1=O (stereo partly specified)	OX1R antag-2 61.8
